# Assays:
# A-375 = assay: Cytotoxicity against human A-375 cells assessed as reduction in cell viability incubated for 72 hrs by SRB assay; assay type: toxicity, cell-based
# [1] = Kinetic solubility of compound in PBS at 0.78 to 500 uM measured immediately by nephelometric method; assay type: physicochemical; conditions: buffer, dose 0.78-500 µM
# How it was run: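 DMSO stocks prediluted in DMSO, then diluted 1:50 into PBS (2 % DMSO final) and read immediately by nephelometry at 0.78–500 μM; blank-corrected data fitted by segmental regression; quadruplicates from one stock.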
# [2] = tested on: Mycolicibacterium smegmatis; assay: Antibacterial activity against Mycobacterium smegmatis mc2 155 expressing tomato RFP assessed as bacterial growth inhibition incubated for 3 days in 7H9 medium by RFP fluorescence based broth microdilution method; assay type: functional; conditions: mc2 155, 72 h, time 3 day
# How it was run: (§1)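 Broth microdilution in 7H9 with 10 % ADS and 0.05 % Tween 80. Twofold nine-point dilution series. Inoculum 5 x 10⁵ cells/mL taken from a mid-log preculture. Incubation at 37 °C, 3 days for M. smegmatis and M. abscessus, 5 days for M. intracellulare. Read-out by RFP fluorescence (ex 544/em 590 nm). Controls were 1 % DMSO and 100 μM amikacin. MIC₉₀ from duplicates, averaged.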
# [3] = Cytotoxicity against mouse NIH3T3 cells assessed as reduction in cell viability incubated for 72 hrs by SRB assay; assay type: toxicity, cell-based; conditions: mouse, NIH3T3 cells
# [4] = tested on: Mycobacterium intracellulare; assay: Antibacterial activity against Mycobacterium intracellulare ATCC 35761 expressing tomato RFP assessed as bacterial growth inhibition incubated for 5 days in 7H9 medium by RFP fluorescence based broth microdilution method; assay type: functional; conditions: ATCC 35761, 120 h, time 5 day; how it was run: as §1
# [5] = tested on: Mycobacteroides abscessus; assay: Antibacterial activity against Mycobacterium abscessus ATCC 19977 expressing tomato RFP assessed as bacterial growth inhibition incubated for 3 days in 7H9 medium by RFP fluorescence based broth microdilution method; assay type: functional; conditions: ATCC 19977, 72 h, time 3 day; how it was run: as §1
# [6] = tested on: Mycobacterium tuberculosis; assay: Antibacterial activity against Mycobacterium tuberculosis H37Rv ATCC 27294 assessed as bacterial growth inhibition incubated for 7 days in 7H9 medium by optical density based microplate reader analysis; assay type: functional; conditions: H37Rv ATCC 27294, 168 h, time 7 day
# How it was run: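 Compounds serially diluted in flat-bottom 96-well plates. Mid-log culture mixed in to a final OD₆₀₀ of 0.05. Sealed plates incubated in humidified boxes at 37 °C for 7 days with shaking at 80 rpm. Turbidity read at 600 nm. MIC₉₀ taken from dose–response curves. Two biological replicates, averaged.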
# [7] = tested on: Mycobacteroides abscessus; assay: Antibacterial activity against Mycobacterium abscessus ATCC 19977 expressing tomato RFP assessed as bacterial growth inhibition incubated for 3 days in MHII medium by RFP fluorescence based broth microdilution method; assay type: functional; conditions: ATCC 19977, 72 h, time 3 day
# How it was run: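 Broth microdilution in MHII broth with 0.05 % Tween 80, against the RFP-expressing strain. Twofold nine-point dilution series. Inoculum 5 x 10⁵ cells/mL from a mid-log preculture. Incubated 3 days at 37 °C. Read-out by RFP fluorescence (ex 544/em 590 nm). Controls were 1 % DMSO and 100 μM amikacin. MIC₉₀ from duplicates, averaged.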
# HEK293 = assay: Cytotoxicity against HEK293 cells assessed as reduction in cell viability incubated for 72 hrs by SRB assay; assay type: toxicity, cell-based, Homo sapiens
# HT-29 = assay: Cytotoxicity against human HT-29 cells assessed as reduction in cell viability incubated for 72 hrs by SRB assay; assay type: toxicity, cell-based
# A2780 = assay: Cytotoxicity against human A2780 cells assessed as reduction in cell viability incubated for 72 hrs by SRB assay; assay type: toxicity, cell-based
# [8] = tested on: Mycobacteroides abscessus; assay: Antibacterial activity against Mycobacterium abscessus Bamboo harboring inactive clarithromycin-sensitive erm41 C28 sequevar assessed as bacterial growth inhibition incubated for 3 days in 7H9 medium by optical density based method; assay type: functional; conditions: 72 h, time 3 day
# [9] = tested on: Mycobacteroides abscessus; assay: Antibacterial activity against Mycobacterium abscessus ATCC 19977 expressing tomato RFP infected in human THP-1 cells assessed as bacterial growth inhibition incubated for 4 days in RPMI medium by RFP fluorescence based assay; assay type: functional; conditions: ATCC 19977, 96 h, time 4 day
# How it was run: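 RFP M. abscessus washed, moved into RPMI, filtered through 5 µm and opsonised with 10 % human serum for 30 min. THP-1 cells infected at MOI 5:1 with PMA 40 ng/mL for 4 h at 37 °C, then washed. Infected cells (1x10⁵/well) given a ten-point twofold series. Incubated 4 days at 37 °C, 5 % CO₂. Cells PFA-fixed and DAPI-stained. RFP quantified by imaging. Controls were DMSO and 1.5 µM bedaquiline. Duplicate.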
# MCF7 = assay: Cytotoxicity against human MCF7 cells assessed as reduction in cell viability incubated for 72 hrs by SRB assay; assay type: toxicity, cell-based
# HeLa = assay: Cytotoxicity against human HeLa cells assessed as reduction in cell viability incubated for 72 hrs by SRB assay; assay type: toxicity, cell-based
# [10] = tested on: Mycobacteroides abscessus; assay: Bactericidal activity against Mycobacterium abscessus ATCC 19977 assessed as reduction in viable bacteria at 3.13 uM incubated for 4 days by microplate dilution assay relative to control; assay type: functional; conditions: time 4 day
# How it was run: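 After 4 days in the microplate dilution assay, 10 µl samples (undiluted or 1:100) were plated on 7H10 with glycerol, ADS and 400 µg/mL hygromycin. Colonies counted after 4 days at 37 °C. Done in triplicate. CFU/mL compared with the inoculum counted before incubation.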
# [11] = tested on: Mycobacteroides abscessus; assay: Bactericidal activity against Mycobacterium abscessus ATCC 19977 assessed as reduction in viable bacteria at 6.25 uM incubated for 4 days by microplate dilution assay relative to control; assay type: functional; conditions: time 4 day
# [12] = tested on: Mycobacteroides abscessus; assay: Antibacterial activity against MMV688845-resistant Mycobacterium abscessus Bamboo 845R-2.1 harboring rpoB/beta subunit P473L mutation assessed as bacterial growth inhibition incubated for 3 days by optical density based analysis; assay type: functional; conditions: Bamboo 845R-2.1, 72 h, time 3 day
# How it was run: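 Tenfold-point twofold dilution series in 7H9, final DMSO 1 %. Final ranges typically 50–0.098 or 6.25–0.012 μM. Mid-log culture added to an initial OD₆₀₀ of 0.05 (5*10⁶ CFU/mL). Incubated 3 days at 37 °C with shaking at 110 rpm. Growth taken as OD₆₀₀ on day 3 minus day 0, as % of drug-free wells. MIC₉₀ read visually from the curves. Clarithromycin as control. Two biological replicates, averaged.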
Structure (SMILES),EC50 (A-375),Kinetic_solubility [1],MIC90 [2],EC50 at 72 h [3],MIC90 [4],MIC90 [5],MIC90 [6],MIC90 [7],EC50 (HEK293),EC50 (HT-29),EC50 (A2780),MIC50 [8],MIC90 [8],MIC50 [9],MIC90 [9],EC50 (MCF7),EC50 (HeLa),Activity [10],Activity [11],MIC90 [12]
O=C(N[C@H](Cc1ccccc1)C(=O)Nc1ccccc1N1CCSCC1)c1cccs1,> 30 µM,34 µM,3.13 µM,> 30 µM,0.78 µM,12.5 µM,6.25 µM,50 µM,19.1 µM,> 30 µM,19.8 µM,2.5 µM,14 µM,12.5 µM,> 100 µM,16.4 µM,> 30 µM,,,
O=C(N[C@H](Cc1ccccc1)C(=O)Nc1ccccc1N1CC[S+]([O-])CC1)c1ccccc1F,> 30 µM,431 µM,,> 30 µM,0.1 µM,6.25 µM,,3.13 µM,> 30 µM,> 30 µM,> 30 µM,0.4 µM,2.1 µM,0.78 µM,12.5 µM,> 30 µM,> 30 µM,81%,99%,100 µM
O=C(N[C@H](Cc1ccc(O)cc1)C(=O)Nc1cc(F)ccc1N1CCS(=O)(=O)CC1)c1ccccc1F,> 30 µM,158 µM,6.25 µM,> 30 µM,0.2 µM,6.25 µM,0.78 µM,6.25 µM,> 30 µM,> 30 µM,> 30 µM,1.1 µM,13 µM,3.13 µM,25 µM,> 30 µM,> 30 µM,,,
O=C(N[C@H](Cc1ccccc1)C(=O)Nc1cc(F)ccc1N1CC[S+]([O-])CC1)c1ccccc1F,> 30 µM,184 µM,1.56 µM,> 30 µM,0.2 µM,3.31 µM,0.78 µM,3.13 µM,,> 30 µM,> 30 µM,0.52 µM,2 µM,0.39 µM,12.5 µM,> 30 µM,> 30 µM,,,
O=C(N[C@H](Cc1ccc(O)cc1)C(=O)Nc1cc(F)ccc1N1CCS(=O)(=O)CC1)c1cccs1,> 30 µM,170 µM,6.25 µM,> 30 µM,0.05 µM,6.25 µM,0.78 µM,3.13 µM,,29.8 µM,29.7 µM,0.4 µM,9 µM,6.25 µM,25 µM,> 30 µM,> 30 µM,,,
O=C(N[C@H](Cc1ccccc1)C(=O)Nc1ccccc1N1CCSCC1)c1ccccc1F,18.6 µM,28 µM,3.13 µM,> 30 µM,0.78 µM,12.5 µM,6.25 µM,50 µM,6.3 µM,> 30 µM,14.9 µM,3 µM,18 µM,12.5 µM,> 100 µM,13.6 µM,> 30 µM,,,
CO[C@H]1/C=C/O[C@@]2(C)Oc3c(C)c(O)c4c(c3C2=O)C2=NC3(CCN(CC(C)C)CC3)NC2=C(NC(=O)/C(C)=C\C=C\[C@H](C)[C@H](O)[C@@H](C)[C@@H](O)[C@@H](C)[C@H](OC(C)=O)[C@@H]1C)C4=O [RIFABUTIN],,,,,,,,,,,,,3 µM,,,,,,,1.1 µM
O=C(N[C@H](Cc1ccsc1)C(=O)Nc1ccccc1N1CCOCC1)c1ccccc1F,> 30 µM,31 µM,1.56 µM,> 30 µM,0.78 µM,12.5 µM,3.13 µM,12.5 µM,,> 30 µM,> 30 µM,1.9 µM,7 µM,6.25 µM,25 µM,> 30 µM,> 30 µM,,,
O=C(N[C@H](Cc1ccccc1)C(=O)Nc1cc(F)ccc1N1CCSCC1)c1cccs1,> 30 µM,37 µM,3.13 µM,> 30 µM,0.78 µM,25 µM,1.56 µM,50 µM,,> 30 µM,> 30 µM,1.4 µM,14 µM,3.13 µM,> 100 µM,> 30 µM,> 30 µM,,,
O=C(N[C@H](Cc1ccccc1)C(=O)Nc1ccccc1N1CCS(=O)(=O)CC1)c1cccs1,> 30 µM,62 µM,1.56 µM,> 30 µM,0.1 µM,3.13 µM,0.2 µM,3.13 µM,> 30 µM,> 30 µM,23.6 µM,0.24 µM,1.7 µM,0.78 µM,6.25 µM,> 30 µM,> 30 µM,95%,99%,
O=C(N[C@H](Cc1cccs1)C(=O)Nc1ccccc1N1CC[S+]([O-])CC1)c1cccs1,> 30 µM,60 µM,3.13 µM,> 30 µM,0.2 µM,12.5 µM,3.13 µM,12.5 µM,,> 30 µM,> 30 µM,1.3 µM,5.8 µM,12.5 µM,100 µM,> 30 µM,> 30 µM,,,
O=C(N[C@H](Cc1ccccc1)C(=O)Nc1ccccc1C1CCSCC1)c1cccs1,> 30 µM,39 µM,6.25 µM,> 30 µM,6.25 µM,50 µM,> 25 µM,100 µM,,> 30 µM,> 30 µM,21 µM,44 µM,> 100 µM,> 100 µM,> 30 µM,> 30 µM,,,
CC[C@H]1OC(=O)[C@H](C)[C@@H](O[C@H]2C[C@@](C)(OC)[C@@H](O)[C@H](C)O2)[C@H](C)[C@@H](O[C@@H]2O[C@H](C)C[C@H](N(C)C)[C@H]2O)[C@](C)(OC)C[C@@H](C)C(=O)[C@H](C)[C@@H](O)[C@]1(C)O [CLARITHROMYCIN],,,,,,,,,,,,,,,,,,,,0.27 µM
